From ChEMBL document CHEMBL1938298, “Synthesis and characterization of [¹²⁵I]2-iodo N-[(S)-{(S)-1-methylpiperidin-2-yl}(phenyl)methyl]3-trifluoromethyl-benzamide as novel imaging probe for glycine transporter 1” (Bioorg Med Chem, 2011)
Active and inactive are the calls of the source. No cut-off for these calls is given here.

What was measured:
Mus musculus [1] = assay: In vivo binding affinity to GlyT1 in ddY mouse brain cerebellum at 33.3 kBq, iv after 60 mins in presence of SSR504734 2 mg/kg, iv administered 15 mins prior to compound administration relative to control; assay type: functional, organism-based; parameters: dose 2 mg/kg; settings: tested as the 125I-labelled form
Procedure, shortened: (§1)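 Blocking study in male ddY mice (6 weeks, 30–35 g). The blocker (2 mg/kg in 30% DMSO/saline) was injected i.v. 15 min before about 33.3 kBq [125I]tracer i.v.; mice were killed at 30 or 60 min. Brains were divided into cortex, corpus callosum, hippocampus, thalamus, midbrain, medulla and cerebellum, weighed and gamma-counted as % dose/g. Values are mean ± SD, n = 5–6, compared to control by Kruskal–Wallis with Dunn's post-test.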

[2] = biological target: T1, Sodium- and chloride-dependent glycine transporter 1 (Rattus norvegicus) (UniProt P28572); assay: Binding affinity to GlyT1 in rat brain cerebellum at 0.03 to 0.04 nM preincubated for 20 mins in binding buffer before compound addition measured after 30 mins by autoradiography in presence of 10 mM GlyT1 substrate glycine relative to control; assay type: tissue-based; settings: tested as the 125I-labelled form
T1 sequence (whole entry): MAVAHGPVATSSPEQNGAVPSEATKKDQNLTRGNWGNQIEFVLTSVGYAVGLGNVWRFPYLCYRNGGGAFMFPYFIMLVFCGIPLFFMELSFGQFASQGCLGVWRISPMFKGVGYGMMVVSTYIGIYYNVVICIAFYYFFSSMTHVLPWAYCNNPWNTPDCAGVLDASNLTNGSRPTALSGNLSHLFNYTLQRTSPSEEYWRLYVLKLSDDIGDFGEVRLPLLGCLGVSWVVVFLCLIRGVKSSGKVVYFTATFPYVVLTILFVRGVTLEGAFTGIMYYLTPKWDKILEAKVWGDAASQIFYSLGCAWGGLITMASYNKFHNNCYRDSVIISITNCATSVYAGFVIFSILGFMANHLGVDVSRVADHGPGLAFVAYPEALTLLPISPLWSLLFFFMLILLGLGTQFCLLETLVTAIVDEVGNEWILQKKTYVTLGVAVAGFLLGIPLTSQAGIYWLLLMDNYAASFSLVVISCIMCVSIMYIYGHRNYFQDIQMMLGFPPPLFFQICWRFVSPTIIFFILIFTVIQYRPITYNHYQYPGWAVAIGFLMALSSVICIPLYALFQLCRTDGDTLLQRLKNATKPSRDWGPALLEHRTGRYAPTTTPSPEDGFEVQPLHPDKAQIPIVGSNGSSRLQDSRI
Procedure, shortened: (§2)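 Rat brain sagittal sections (20 µm) preincubated 20 min at 25 °C in Tris-HCl buffer pH 7.5 (NaCl, KCl, MgCl2, CaCl2), then 30 min at 25 °C with [125I] tracer (100 kBq, 0.03–0.04 nM) plus competitor (10 µM; glycine 1 or 10 mM). Cold washes, imaging plate 3 days, ROI PSL minus background per mm². % control from ≥triplicate slices, three rats.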

[3] = biological target: T1, Sodium- and chloride-dependent glycine transporter 1 (Rattus norvegicus); assay: Binding affinity to GlyT1 in rat brain medullary region at 0.03 to 0.04 nM preincubated for 20 mins in binding buffer before compound addition measured after 30 mins by autoradiography in presence of 0.01 mM GlyT2 inhibitor ORG25543 relative to control; assay type: tissue-based; settings: tested as the 125I-labelled form; procedure, shortened: as §2
Mus musculus [4] = assay: In vivo binding affinity to GlyT1 in ddY mouse brain medullary region at 33.3 kBq, iv after 60 mins in presence of SSR504734 2 mg/kg, iv administered 15 mins prior to compound administration relative to control; assay type: functional, organism-based; parameters: dose 2 mg/kg; settings: Medulla of organ, tested as the 125I-labelled form
Mus musculus [5] = assay: In vivo binding affinity to GlyT1 in ddY mouse brain striatum at 33.3 kBq, iv after 30 mins in presence of nonradioactive compound 2 mg/kg, iv administered 15 mins prior to compound administration relative to control; assay type: functional, organism-based; parameters: dose 2 mg/kg; settings: tested as the 125I-labelled form
Mus musculus [6] = assay: In vivo binding affinity to GlyT1 in ddY mouse brain hippocampus at 33.3 kBq, iv after 30 mins in presence of nonradioactive compound 2 mg/kg, iv administered 15 mins prior to compound administration relative to control; assay type: functional, organism-based; parameters: dose 2 mg/kg; settings: tested as the 125I-labelled form; procedure, shortened: as §1
[7] = biological target: T1, Sodium- and chloride-dependent glycine transporter 1 (Rattus norvegicus); assay: Binding affinity to GlyT1 in rat brain corpus callosum at 0.03 to 0.04 nM preincubated for 20 mins in binding buffer before compound addition measured after 30 mins by autoradiography in presence of 1 mM GlyT1 substrate glycine relative to control; assay type: tissue-based; settings: tested as the 125I-labelled form; procedure, shortened: as §2
[8] = biological target: T1, Sodium- and chloride-dependent glycine transporter 1 (Rattus norvegicus); assay: Binding affinity to GlyT1 in rat brain cerebellum at 0.03 to 0.04 nM preincubated for 20 mins in binding buffer before compound addition measured after 30 mins by autoradiography in presence of 1 mM GlyT1 substrate glycine relative to control; assay type: tissue-based; settings: tested as the 125I-labelled form; procedure, shortened: as §2
[9] = biological target: T1, Sodium- and chloride-dependent glycine transporter 1 (Rattus norvegicus); assay: Binding affinity to GlyT1 in rat brain cerebral cortex at 0.03 to 0.04 nM preincubated for 20 mins in binding buffer before compound addition measured after 30 mins by autoradiography in presence of 1 mM GlyT1 substrate glycine relative to control; assay type: tissue-based; settings: tested as the 125I-labelled form; procedure, shortened: as §2
Kidney [10] = assay: Drug uptake in ddY mouse kidney at 11.1 kBq, iv after 0.5 min by gamma counting; assay type: ADME, organism-based; settings: in vivo
Procedure, shortened: (§3)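 Male ddY mice (6 weeks, 30–35 g) received about 11.1 kBq [125I]tracer in 0.1 mL i.v. via tail vein. Killed at set times, organs dissected and weighed, radioactivity gamma counted. Reported as % injected dose/g tissue, mean ± SD, n = 5–6.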

Mus musculus [11] = assay: In vivo binding affinity to GlyT1 in ddY mouse brain thalamus at 33.3 kBq, iv after 60 mins in presence of N-Me-SSR504734 2 mg/kg, iv administered 15 mins prior to compound administration relative to control; assay type: functional
Mus musculus [12] = assay: In vivo binding affinity to GlyT1 in ddY mouse brain midbrain at 33.3 kBq, iv after 30 mins in presence of N-Me-SSR504734 2 mg/kg, iv administered 15 mins prior to compound administration relative to control; assay type: functional
Brain [13] = assay: Drug uptake in ddY mouse brain at 11.1 kBq, iv after 30 min by gamma counting; assay type: ADME, organism-based; settings: in vivo, 0.5 h; procedure, shortened: as §3
Nucleic Acid = assay: Ratio of drug level in brain to blood in ddY mouse at 11.1 kBq, iv after 5 min by gamma counting; assay type: ADME, organism-based
Heart = assay: Drug uptake in ddY mouse heart at 11.1 kBq, iv after 15 min by gamma counting; assay type: ADME, organism-based; settings: in vivo; procedure, shortened: as §3
Brain [14] = assay: Drug uptake in ddY mouse brain at 11.1 kBq, iv after 15 min by gamma counting; assay type: ADME, organism-based; settings: in vivo; procedure, shortened: as §3
Blood = assay: Drug uptake in ddY mouse blood at 11.1 kBq, iv after 5 min by gamma counting; assay type: ADME, organism-based; settings: in vivo; procedure, shortened: as §3
Lung = assay: Drug uptake in ddY mouse lung at 11.1 kBq, iv after 60 min by gamma counting; assay type: ADME, organism-based; settings: in vivo, 1 h
Procedure, shortened: (§4)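 Male ddY mice (6 weeks, 30–35 g) were given about 11.1 kBq of [125I]tracer in 0.1 mL i.v. via the tail vein. At each time point the animals were killed and organs dissected, weighed and gamma-counted. Uptake is expressed as % injected dose per gram of tissue, mean ± SD, n = 5–6.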

[15] = Metabolic stability in ddY mouse brain assessed as compound remaining at 185 kBq after 60 mins by radio-TLC; assay type: ADME, tissue-based; settings: read-out: Stability
Kidney [16] = assay: Drug uptake in ddY mouse kidney at 11.1 kBq, iv after 5 min by gamma counting; assay type: ADME, organism-based; settings: in vivo; procedure, shortened: as §4

SMILES: CN1CCCC[C@H]1[C@@H](NC(=O)c1cccc(C(F)(F)F)c1I)c1ccccc1
- Activity (Mus musculus [1]): inactive
- Activity [2]: 44.9%
- Activity [3]: 91.4%
- Activity (Mus musculus [4]): inactive
- Activity (Mus musculus [5]): Active
- Activity (Mus musculus [6]): Active
- Activity [7]: 94.1%
- Activity [8]: 97.4%
- Activity [9]: 89.6%

SMILES: CN1CCCC[C@H]1[C@@H](NC(=O)c1cccc(C(F)(F)F)c1[125I])c1ccccc1
- Drug uptake (Kidney [10]): 4.05 % ID/g
- Activity (Mus musculus [11]): 56%
- Activity (Mus musculus [12]): 55%
- Drug uptake (Brain [13]): 2.17 % ID/g
- Ratio (Nucleic Acid): 1.57
- Drug uptake (Heart): 3.38 % ID/g
- Drug uptake (Brain [14]): 1.68 % ID/g
- Drug uptake (Blood): 0.87 % ID/g
- Drug uptake (Lung): 12.09 % ID/g
- remaining at 1 h [15]: 89%
- Drug uptake (Kidney [16]): 10.71 % ID/g
